# Experimental data as given in PubChem BioAssay AID652255 (Vanderbilt Specialized Chemistry Center, 2013).
# Activity calls are given as the source filed them. No rule for the calls is given here.
# Molecular target: Proteinase-activated receptor 1 (Homo sapiens) (UniProt P25116)
# Assay: inhibition of PAR1-AP platelet activation – cell-based, CRC, P-selectin flow cytometry, selectivity assay for PAR4 antagonist project, dose response (AID 652255)
# Conditions: Washed human platelets
# In short: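 Material – washed platelets labelled with antibody · Dosing – antagonist exposure with 0.5% DMSO final · Schedule – 5 min label, 5 min compound, 10 min agonist · Benchmarks – vehicle (DMSO) control · Signal – flow cytometry fluorescence intensity, 100,000 platelet-gated events, paraformaldehyde-fixed · Probe or stimulus – PAR1 activating peptide (PAR1-AP) as agonist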
# Chain of Proteinase-activated receptor 1 (Homo sapiens) (P25116 whole entry, looked up): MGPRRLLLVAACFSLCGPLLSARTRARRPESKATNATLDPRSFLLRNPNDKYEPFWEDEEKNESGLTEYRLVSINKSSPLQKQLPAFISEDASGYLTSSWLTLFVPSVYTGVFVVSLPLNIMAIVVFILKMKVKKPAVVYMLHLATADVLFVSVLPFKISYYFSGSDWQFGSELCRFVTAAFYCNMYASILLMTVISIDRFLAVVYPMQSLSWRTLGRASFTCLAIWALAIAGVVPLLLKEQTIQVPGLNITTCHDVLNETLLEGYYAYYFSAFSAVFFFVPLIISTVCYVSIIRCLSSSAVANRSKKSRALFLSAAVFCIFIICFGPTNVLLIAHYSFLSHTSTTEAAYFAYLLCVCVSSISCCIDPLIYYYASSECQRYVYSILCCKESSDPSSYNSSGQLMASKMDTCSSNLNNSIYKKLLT
Structure (SMILES),IC50,max inhibition (stronger effect = higher value) [%]
CCCOCc1c(-c2ccccc2)c2cc([N+](=O)[O-])ccc2n1C,inactive,–
COc1ccc(COc2ccc(C(=O)NCCC(C)(C)C)cc2)cc1,–,57.1
